Assay [1] relates to Mycolicibacterium smegmatis. Briefly: Antimycobacterial activity against Mycobacterium smegmatis atR1 assessed as decrease in drug resistance development at 15 ug/disc after 2 to 3 days by paper disc method. The assay is classed as functional, organism-based. In outline: (§1)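 Mutant M. smegmatis strains were grown in Middlebrook 7H9/OADC/Tween/glycerol to OD600 1.2. Cultures were diluted 1:9:10 (culture:water:M290) and overlaid on M290 agar. Commercial or impregnated paper discs were applied and plates incubated 2–3 days at 37 °C. Inhibition halos were measured to 1 mm, run in triplicate, mean ± SD.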

The test system of assay [2] is Mycolicibacterium smegmatis. The assay can be described thus: Antimycobacterial activity against Mycobacterium smegmatis atR2 assessed as decrease in drug resistance development at 15 ug/disc after 2 to 3 days by paper disc method. The assay is classed as functional, organism-based. A digest of the protocol:
as §1

Assay [3] has as its system Mycolicibacterium smegmatis. The assay can be described thus: Antimycobacterial activity against Mycobacterium smegmatis atR11 assessed as decrease in drug resistance development at 15 ug/disc after 2 to 3 days by paper disc method. In kind it is functional, organism-based. A digest of the protocol:
as §1

For assay [4], the system named is Mycolicibacterium smegmatis. The assay can be described thus: Antimycobacterial activity against Mycobacterium smegmatis atR9 assessed as decrease in drug resistance development at 15 ug/disc after 2 to 3 days by paper disc method. In kind it is functional, organism-based. A digest of the protocol: (§2)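 Drug-resistant M. smegmatis mc2 155 mutants, isolated on M290 agar with 3.5-4× MIC of compound and resistance re-confirmed, grown in Middlebrook 7H9 (OADC, 0.1% Tween-80, 0.4% glycerol) to OD600 1.2. Diluted 1:9:10 culture:water:M290 and poured as top layer on M290 agar. Impregnated paper discs applied; 37 °C for 2–3 days. Halos measured to nearest 1 mm; triplicates, mean ± SD versus control strain.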

For assay [5], the system named is Mycolicibacterium smegmatis. The assay can be described thus: Antimycobacterial activity against Mycobacterium smegmatis atR8 assessed as decrease in drug resistance development at 15 ug/disc after 2 to 3 days by paper disc method. In kind it is functional, organism-based. A digest of the protocol: as §2
For assay [6], the system named is Mycolicibacterium smegmatis. Briefly: Antimycobacterial activity against Mycobacterium smegmatis atR14 assessed as decrease in drug resistance development at 15 ug/disc after 2 to 3 days by paper disc method. In kind it is functional, organism-based. A digest of the protocol: as §1
For assay [7], the system named is Mycolicibacterium smegmatis. The assay can be described thus: Antimycobacterial activity against Mycobacterium smegmatis atR19 assessed as decrease in drug resistance development at 40 nmol/disc after 2 to 3 days by paper disc method. In kind it is functional, organism-based. A digest of the protocol: as §1
The subject of assay [8] is Mycolicibacterium smegmatis. Briefly: Antimycobacterial activity against Mycobacterium smegmatis atR40 assessed as decrease in drug resistance development at 40 nmol/disc after 2 to 3 days by paper disc method. In kind it is functional, organism-based. In outline: as §2
For assay [9], the system named is Mycolicibacterium smegmatis. Briefly: Antimycobacterial activity against Mycobacterium smegmatis atR19 in liquid medium after 48 hrs by two-fold serial dilution method. The assay is classed as functional. As to conditions: atR19, 48 h. In outline: (§3)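 M. smegmatis resistant mutants were isolated on M290 agar containing 3.5-4× MIC of the test compound at 30°C and resistance was reconfirmed. MIC was then run in Lemco-Tw broth (Tween-80 0.05%). An overnight culture was diluted 1:200, and two-fold serial dilutions in DMSO were added. Plates were incubated at 37°C and 250 rpm for 48 h. MIC was read as the lowest concentration with no visible growth.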

The subject of assay [10] is Mycolicibacterium smegmatis. The assay can be described thus: Antimycobacterial activity against Mycobacterium smegmatis atR8 in liquid medium after 48 hrs by two-fold serial dilution method. As to conditions: atR8, 48 h. The assay is classed as functional. A digest of the protocol:
as §3

The subject of assay [11] is Mycolicibacterium smegmatis. The assay can be described thus: Antimycobacterial activity against Mycobacterium smegmatis atR37 in liquid medium after 48 hrs by two-fold serial dilution method. In kind it is functional. As to conditions: atR37, 48 h. A digest of the protocol:
as §3

Assay [12] concerns Mycolicibacterium smegmatis. Briefly: Antimycobacterial activity against Mycobacterium smegmatis atR14 assessed as decrease in drug resistance development at 40 nmol/disc after 2 to 3 days by paper disc method. In kind it is functional, organism-based. In outline: as §1
Assay [13] deals with Mycolicibacterium smegmatis. The assay can be described thus: Antimycobacterial activity against Mycobacterium smegmatis MC2 155 in liquid medium after 48 hrs by two-fold serial dilution method. In kind it is functional. As to conditions: MC2 155, 48 h. A digest of the protocol:
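M. smegmatis mc2 155 grown overnight in Lemco-Tw broth, diluted 1:200 in fresh broth. […] Top wells could carry 4% DMSO. Incubated 48 h at 37 °C with shaking at 250 rpm. MIC is the lowest concentration with no visible growth.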

The test system of assay [14] is Mycolicibacterium smegmatis. Briefly: Antimycobacterial activity against Mycobacterium smegmatis atR40 in liquid medium after 48 hrs by two-fold serial dilution method. In kind it is functional. As to conditions: atR40, 48 h. In outline: as §3
Assay [15] deals with Mycolicibacterium smegmatis. Briefly: Antimycobacterial activity against Mycobacterium smegmatis atR10 in liquid medium after 48 hrs by two-fold serial dilution method. The assay is classed as functional. As to conditions: atR10, 48 h. In outline:
as §3

Assay [16] concerns Mycolicibacterium smegmatis. The assay can be described thus: Antimycobacterial activity against Mycobacterium smegmatis atR33 in liquid medium after 48 hrs by two-fold serial dilution method. As to conditions: atR33, 48 h. In kind it is functional. A digest of the protocol:
as §3

Assay [17] has as its system Mycolicibacterium smegmatis. Briefly: Antimycobacterial activity against Mycobacterium smegmatis atR17 in liquid medium after 48 hrs by two-fold serial dilution method. The assay is classed as functional. As to conditions: atR17, 48 h. In outline: as §3
For assay [18], the system named is Mycolicibacterium smegmatis. The assay can be described thus: Antimycobacterial activity against Mycobacterium smegmatis MC2 155 in solid medium by two-fold serial dilution method. The assay is classed as functional. A digest of the protocol:
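M290 soybean-casein agar plates carried two-fold compound dilutions, 8–64 or 8–128 µg/ml, some with extra 20 or 25 µg/ml plates.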

In assay [19] the test system is Mycolicibacterium smegmatis. The assay can be described thus: Antimycobacterial activity against Mycobacterium smegmatis atR1 in liquid medium after 48 hrs by two-fold serial dilution method. In kind it is functional. As to conditions: atR1, 48 h. A digest of the protocol:
as §3

The subject of assay [20] is Mycolicibacterium smegmatis. Briefly: Antimycobacterial activity against Mycobacterium smegmatis atR33 assessed as decrease in drug resistance development at 40 nmol/disc after 2 to 3 days by paper disc method. The assay is classed as functional, organism-based. A digest of the protocol: as §1
Assay [21] concerns Mycolicibacterium smegmatis. The assay can be described thus: Antimycobacterial activity against Mycobacterium smegmatis atR2 assessed as decrease in drug resistance development at 40 nmol/disc after 2 to 3 days by paper disc method. In kind it is functional, organism-based. In outline:
as §1

Assay [22] has as its system Mycolicibacterium smegmatis. The assay can be described thus: Antimycobacterial activity against Mycobacterium smegmatis atR37 assessed as decrease in drug resistance development at 40 nmol/disc after 2 to 3 days by paper disc method. The assay is classed as functional, organism-based. A digest of the protocol: as §2
Assay [23] has as its system Mycolicibacterium smegmatis. Briefly: Antimycobacterial activity against Mycobacterium smegmatis atR11 assessed as decrease in drug resistance development at 40 nmol/disc after 2 to 3 days by paper disc method. In kind it is functional, organism-based. A digest of the protocol:
as §1

The test system of assay [24] is Mycolicibacterium smegmatis. The assay can be described thus: Antimycobacterial activity against Mycobacterium smegmatis atR17 assessed as decrease in drug resistance development at 40 nmol/disc after 2 to 3 days by paper disc method. The assay is classed as functional, organism-based. A digest of the protocol:
as §1

The test system of assay [25] is Mycolicibacterium smegmatis. The assay can be described thus: Antimycobacterial activity against Mycobacterium smegmatis atR8 assessed as decrease in drug resistance development at 40 nmol/disc after 2 to 3 days by paper disc method. The assay is classed as functional, organism-based. In outline: as §2
Assay [26] concerns Mycolicibacterium smegmatis. Briefly: Antimycobacterial activity against Mycobacterium smegmatis atR10 assessed as decrease in drug resistance development at 40 nmol/disc after 2 to 3 days by paper disc method. The assay is classed as functional, organism-based. In outline:
as §1

In assay [27] the test system is Mycolicibacterium smegmatis. The assay can be described thus: Antimycobacterial activity against Mycobacterium smegmatis atR9 in liquid medium after 48 hrs by two-fold serial dilution method. The assay is classed as functional. As to conditions: atR9, 48 h. In outline: as §3
Assay [28] relates to Mycolicibacterium smegmatis. The assay can be described thus: Antimycobacterial activity against Mycobacterium smegmatis atR14 in liquid medium after 48 hrs by two-fold serial dilution method. In kind it is functional. As to conditions: atR14, 48 h. In outline:
as §3

Assay [29] concerns Mycolicibacterium smegmatis MC2 155. Briefly: Inhibition of STPK in Mycobacterium smegmatis MC2 155 expressing aminoglycoside phophotransferase-8 assessed as growth inhibition at 5 nmol/disk after 18 hrs in presence of kanamycin by paper disk method.
In assay [30] the test system is Mycolicibacterium smegmatis. Briefly: Antimycobacterial activity against Mycobacterium smegmatis atR2 in liquid medium after 48 hrs by two-fold serial dilution method. The assay is classed as functional. As to conditions: atR2, 48 h. In outline: as §3
Assay [31] deals with Mycolicibacterium smegmatis. Briefly: Antimycobacterial activity against Mycobacterium smegmatis atR1 assessed as decrease in drug resistance development at 40 nmol/disc after 2 to 3 days by paper disc method. The assay is classed as functional, organism-based. A digest of the protocol:
as §1

In assay [32] the test system is Mycobacterium tuberculosis. Briefly: Antimycobacterial activity against Mycobacterium tuberculosis H37Rv in liquid medium. The assay is classed as functional. In outline:
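M. tuberculosis H37Rv; MIC determined in liquid medium on the automated Bactec MGIT 960 system.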

The test system of assay [33] is Mycolicibacterium smegmatis. The assay can be described thus: Antimycobacterial activity against Mycobacterium smegmatis atR11 in liquid medium after 48 hrs by two-fold serial dilution method. The assay is classed as functional. As to conditions: atR11, 48 h. A digest of the protocol: as §3
In assay [34] the test system is Mycolicibacterium smegmatis MC2 155. The assay can be described thus: Inhibition of STPK in Mycobacterium smegmatis MC2 155 expressing aminoglycoside phophotransferase-8 assessed as growth inhibition at 25 nmol/disk after 18 hrs in presence of kanamycin by paper disk method.

Values after ≈ are worked out from the molar mass of the structure shown. Active and inactive are the calls of the source.

Turning to `CC[C@H]1OC(=O)[C@H](C)[C@@H](O[C@H]2C[C@@](C)(OC)[C@@H](O)[C@H](C)O2)[C@H](C)[C@@H](O[C@@H]2O[C@H](C)C[C@H](N(C)C)[C@H]2O)[C@](C)(O)C[C@@H](C)C(=O)[C@H](C)[C@@H](O)[C@]1(C)O`, the result in [1], in [2], in assay [3], in [4], in assay [5] and in assay [6] was inactive.
As to `Cc1cc(C)n(-c2nnc3ncc(Sc4ccccc4)n3n2)n1`, the outcome in assay [7], in assay [8], in assay [12], in assay [20], in [21] and in [22] was inactive. The result in assay [23], in assay [24], in assay [25], in assay [26] and in assay [31] was inactive. In addition, the minimum inhibitory concentration (MIC) was over 64 µg/mL in assay [9]; over 64 µg/mL in assay [10]; over 64 µg/mL in assay [11]; 99 µM (≈ 32 µg/mL) in [13]; over 64 µg/mL in assay [14]; over 64 µg/mL in [15]. The MIC was over 64 µg/mL in [16]; over 64 µg/mL in assay [17]; 61.8 µM (≈ 20 µg/mL) in assay [18]; over 64 µg/mL in assay [19]; over 64 µg/mL in assay [27]; over 64 µg/mL in assay [28]. Further, the minimal inhibitory concentration (MIC) in [30] is over 64 µg/mL; in assay [32] it was 3.1 µM (≈ 1 µg/mL); in assay [33] it was over 64 µg/mL. Moreover, in assay [29], the inhibition zone (IZ) came to 11.5 mm.
For `CC(C)Sc1cnc2nnc(-n3ccnc3)nn12`, the inhibition zone (IZ) in [34] stood at 13.8 mm.

As usually defined, the MIC is the smallest concentration in the dilution series that meets the test's criterion for growth inhibition. The low end stands for greater potency, the high end for weaker potency.

The values are drawn from ChEMBL document CHEMBL4359813, “Synthesis and antimycobacterial activity of imidazo[1,2-b][1,2,4,5]tetrazines” (2019).
